Assay results from ChEMBL document CHEMBL1132701, “Orally active isoxazoline glycoprotein IIb/IIIa antagonists with extended duration of action” (J Med Chem, 1999).

Experiments:
[1] = species on record: Homo sapiens; assay: The compound was tested for their ability to inhibit ADP-stimulated platelet aggregation in human platelet rich plasma; assay type: functional
Summary of the method: (§1)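 IC50 for inhibition of ADP-induced aggregation in human platelet-rich plasma, determined in three donors.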

[2] = tested on: Canis familiaris; assay: Inhibition of ex vivo platelet aggregation in dogs after 24 hr of administration of iv bolus dose of 0.025 mg/kg; assay type: functional; conditions: Canis lupus familiaris
Summary of the method: (§2)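 Dogs received an iv bolus, mostly 0.025 mg/kg, with some tested at 0.05 mg/kg. Blood was sampled at 1, 5 and 24 h postdose. Ex vivo platelet aggregation was stimulated with ADP (100 μM) and reported as % inhibition; n = 2.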

[3] = tested on: Canis familiaris; assay: Compounds having IC50 values less than 100 nM in the PRP assay were assessed for their ability to inhibit ex vivo platelet aggregation in dogs after 5 hr of administration of iv bolus dose of 0.025 mg/kg; assay type: functional; conditions: Canis lupus familiaris; summary of the method: as §2
[4] = tested on: Canis familiaris; assay: Inhibition of ex vivo platelet aggregation in dogs after 6 hr of administration of oral dose of 0.1 mg/kg; conditions: Canis lupus familiaris
[5] = tested on: Canis familiaris; assay: Inhibition of ex vivo platelet aggregation in dogs after 24 hr of administration of oral dose of 0.1 mg/kg; conditions: Canis lupus familiaris
[6] = tested on: Canis familiaris; assay: Inhibition of ex vivo platelet aggregation in dogs after 1 hr of administration of oral dose of 0.1 mg/kg; conditions: Canis lupus familiaris
[7] = species on record: Canis familiaris; assay: The compound was tested for their ability to inhibit ADP-stimulated platelet aggregation in dog platelet rich plasma; assay type: functional; conditions: Canis lupus familiaris
[8] = target: Integrin alpha-IIb/beta-3 (Canis familiaris); assay: Dissociation constant for activated Fibrinogen Receptor
[9] = target: Integrin alpha-IIb/beta-3 (Canis familiaris); assay: Dissociation constant for unactivated Fibrinogen Receptor
[10] = target: Integrin alpha-5/beta-1 (Homo sapiens) (UniProt P05556+P08648); assay: Inhibitory activity against alpha5-beta1 integrin at 10 uM
[11] = tested on: Canis familiaris; assay: Inhibition of ex vivo platelet aggregation in dogs after 1 hr of administration of oral dose of 0.1 mg/kg; assay type: functional; conditions: Canis lupus familiaris
[12] = target: Integrin alpha-4/beta-1 (Homo sapiens, UniProt P05556+P13612); assay: Inhibitory activity against alpha4-beta1 integrin; assay type: protein-complex assay
Sequence of Integrin alpha-4/beta-1 (P05556 whole entry): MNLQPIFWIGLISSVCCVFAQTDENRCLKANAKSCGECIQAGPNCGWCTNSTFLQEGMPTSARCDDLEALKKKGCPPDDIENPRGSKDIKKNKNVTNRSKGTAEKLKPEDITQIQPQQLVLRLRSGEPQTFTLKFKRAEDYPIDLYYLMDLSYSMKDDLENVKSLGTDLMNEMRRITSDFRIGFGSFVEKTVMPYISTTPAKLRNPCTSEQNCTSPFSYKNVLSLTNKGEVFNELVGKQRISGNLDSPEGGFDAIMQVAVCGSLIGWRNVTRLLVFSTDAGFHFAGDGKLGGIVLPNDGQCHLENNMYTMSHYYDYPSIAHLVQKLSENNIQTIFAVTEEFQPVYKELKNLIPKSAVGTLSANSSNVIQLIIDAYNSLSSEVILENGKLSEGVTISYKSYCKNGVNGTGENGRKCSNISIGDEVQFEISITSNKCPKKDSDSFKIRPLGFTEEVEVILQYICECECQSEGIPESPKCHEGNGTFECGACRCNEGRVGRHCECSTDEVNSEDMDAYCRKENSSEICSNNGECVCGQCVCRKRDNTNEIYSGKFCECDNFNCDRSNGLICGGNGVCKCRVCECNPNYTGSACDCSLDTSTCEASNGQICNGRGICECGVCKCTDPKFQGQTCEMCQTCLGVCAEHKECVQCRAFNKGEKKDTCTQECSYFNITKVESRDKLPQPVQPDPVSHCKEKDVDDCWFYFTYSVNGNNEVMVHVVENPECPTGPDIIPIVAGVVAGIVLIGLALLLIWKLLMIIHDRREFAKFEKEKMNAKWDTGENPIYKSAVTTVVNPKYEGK
Sequence of Integrin alpha-4/beta-1 (P13612 whole entry): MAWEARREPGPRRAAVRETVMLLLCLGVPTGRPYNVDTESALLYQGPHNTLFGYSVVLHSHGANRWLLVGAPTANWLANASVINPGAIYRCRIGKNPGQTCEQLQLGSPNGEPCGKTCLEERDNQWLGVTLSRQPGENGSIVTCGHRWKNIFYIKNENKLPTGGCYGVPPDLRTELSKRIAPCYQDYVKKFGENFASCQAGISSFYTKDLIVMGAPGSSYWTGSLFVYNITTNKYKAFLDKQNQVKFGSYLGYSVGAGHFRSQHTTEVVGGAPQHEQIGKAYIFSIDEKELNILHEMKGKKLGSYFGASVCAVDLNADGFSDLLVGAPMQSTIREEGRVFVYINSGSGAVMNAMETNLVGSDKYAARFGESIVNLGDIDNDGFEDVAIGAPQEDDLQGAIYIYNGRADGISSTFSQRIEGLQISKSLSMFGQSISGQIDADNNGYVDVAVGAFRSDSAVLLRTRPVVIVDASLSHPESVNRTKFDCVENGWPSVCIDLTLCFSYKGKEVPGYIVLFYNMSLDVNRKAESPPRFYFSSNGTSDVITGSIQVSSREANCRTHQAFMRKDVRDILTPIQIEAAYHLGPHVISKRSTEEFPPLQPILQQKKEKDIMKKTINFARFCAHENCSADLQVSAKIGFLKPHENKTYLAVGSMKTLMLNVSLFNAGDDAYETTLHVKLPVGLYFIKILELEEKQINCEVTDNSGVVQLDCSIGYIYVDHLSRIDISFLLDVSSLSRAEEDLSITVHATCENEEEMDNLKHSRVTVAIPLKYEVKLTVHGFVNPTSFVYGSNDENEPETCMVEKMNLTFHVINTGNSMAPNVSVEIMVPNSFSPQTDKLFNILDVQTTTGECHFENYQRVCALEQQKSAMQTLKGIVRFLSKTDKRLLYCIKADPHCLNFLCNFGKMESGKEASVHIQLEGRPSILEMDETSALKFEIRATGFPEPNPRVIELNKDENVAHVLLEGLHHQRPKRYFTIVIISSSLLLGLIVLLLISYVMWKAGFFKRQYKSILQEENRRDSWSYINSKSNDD

[13] = tested on: Canis familiaris; assay: Inhibition of ex vivo platelet aggregation in dogs after 24 hr of administration of oral dose of 0.1 mg/kg; assay type: functional; conditions: Canis lupus familiaris
[14] = target: Integrin alpha-IIb/beta-3 (Canis familiaris); assay: Dissociation constant for unactivated Fibrinogen Receptor; remark: listed apart in the source
[15] = target: Integrin alpha-V/beta-3 (Homo sapiens, UniProt P05106+P06756); assay: Inhibitory activity against […] integrin; assay type: protein-complex assay
Sequence of Integrin alpha-V/beta-3 (P05106 27-788 limits assumed): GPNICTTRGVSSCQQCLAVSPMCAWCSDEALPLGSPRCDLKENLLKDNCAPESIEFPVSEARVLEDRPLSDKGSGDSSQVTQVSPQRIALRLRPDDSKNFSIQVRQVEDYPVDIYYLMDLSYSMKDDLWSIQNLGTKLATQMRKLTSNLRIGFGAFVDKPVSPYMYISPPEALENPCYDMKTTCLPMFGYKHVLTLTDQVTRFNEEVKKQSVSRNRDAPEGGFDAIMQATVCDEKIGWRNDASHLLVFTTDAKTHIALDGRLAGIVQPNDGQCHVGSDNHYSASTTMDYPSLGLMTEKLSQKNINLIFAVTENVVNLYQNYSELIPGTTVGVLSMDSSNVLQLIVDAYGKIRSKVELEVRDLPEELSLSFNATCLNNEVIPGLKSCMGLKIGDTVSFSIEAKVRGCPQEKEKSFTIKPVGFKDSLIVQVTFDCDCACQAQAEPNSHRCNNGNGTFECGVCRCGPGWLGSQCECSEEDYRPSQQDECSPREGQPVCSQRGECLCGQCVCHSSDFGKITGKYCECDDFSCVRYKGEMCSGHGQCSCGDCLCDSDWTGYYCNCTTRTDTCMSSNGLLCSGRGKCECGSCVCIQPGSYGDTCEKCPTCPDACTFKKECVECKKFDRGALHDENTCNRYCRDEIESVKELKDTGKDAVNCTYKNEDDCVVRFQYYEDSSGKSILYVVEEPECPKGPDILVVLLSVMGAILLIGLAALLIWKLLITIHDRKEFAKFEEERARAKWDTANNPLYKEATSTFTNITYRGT
Sequence of Integrin alpha-V/beta-3 (P06756 31-889 limits assumed): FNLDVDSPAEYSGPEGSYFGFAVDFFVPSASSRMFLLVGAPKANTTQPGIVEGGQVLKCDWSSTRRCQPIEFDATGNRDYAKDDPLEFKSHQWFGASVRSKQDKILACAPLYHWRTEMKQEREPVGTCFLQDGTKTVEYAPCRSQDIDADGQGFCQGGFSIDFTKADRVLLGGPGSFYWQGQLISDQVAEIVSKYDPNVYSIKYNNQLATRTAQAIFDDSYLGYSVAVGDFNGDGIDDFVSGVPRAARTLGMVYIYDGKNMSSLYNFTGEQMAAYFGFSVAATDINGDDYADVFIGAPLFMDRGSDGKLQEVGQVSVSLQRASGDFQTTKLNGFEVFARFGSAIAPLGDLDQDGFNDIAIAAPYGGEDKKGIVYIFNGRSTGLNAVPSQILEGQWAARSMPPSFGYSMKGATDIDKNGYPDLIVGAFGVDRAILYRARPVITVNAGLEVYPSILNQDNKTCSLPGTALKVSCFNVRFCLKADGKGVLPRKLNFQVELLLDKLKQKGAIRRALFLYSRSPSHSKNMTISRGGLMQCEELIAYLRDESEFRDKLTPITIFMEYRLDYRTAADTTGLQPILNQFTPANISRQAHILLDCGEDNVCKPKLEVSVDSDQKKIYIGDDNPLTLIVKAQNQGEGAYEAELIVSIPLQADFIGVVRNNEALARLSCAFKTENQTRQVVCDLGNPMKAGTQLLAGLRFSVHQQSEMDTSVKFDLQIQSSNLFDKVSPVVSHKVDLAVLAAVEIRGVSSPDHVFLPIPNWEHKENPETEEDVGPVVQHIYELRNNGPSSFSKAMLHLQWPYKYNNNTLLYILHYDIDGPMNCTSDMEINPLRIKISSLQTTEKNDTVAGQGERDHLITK
Sequence of Integrin alpha-V/beta-3 (P06756 891-1048 limits assumed): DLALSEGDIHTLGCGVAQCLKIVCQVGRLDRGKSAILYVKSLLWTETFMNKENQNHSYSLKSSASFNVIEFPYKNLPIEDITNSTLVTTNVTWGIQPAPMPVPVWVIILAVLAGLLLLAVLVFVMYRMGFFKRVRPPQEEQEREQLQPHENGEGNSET

[16] = target: Integrin alpha-V/beta-5 (Homo sapiens) (UniProt P06756+P18084); assay: Inhibitory activity against alphaV-beta5 integrin at 10 uM; assay type: protein-complex assay
[17] = tested on: Canis familiaris; assay: Inhibition of ex vivo platelet aggregation in dogs after 6 hr of administration of oral dose of 0.1 mg/kg; conditions: Canis lupus familiaris; remark: listed apart in the source
[18] = tested on: Canis familiaris; assay: Inhibition ex vivo platelet aggregation by the compound in dogs after 5 hr of administration of iv bolus dose of 0.025 mg/kg; assay type: functional; conditions: Canis lupus familiaris; summary of the method: as §2
[19] = species on record: Homo sapiens; assay: The compound was tested against free acid of DMP 754 to inhibit ADP-stimulated platelet aggregation in human platelet rich plasma; assay type: functional; summary of the method: as §1
[20] = tested on: Canis familiaris; assay: Inhibition ex vivo platelet aggregation by the compound in dogs after 1 hr of administration of oral dose of 0.3 mg/kg; conditions: Canis lupus familiaris
[21] = tested on: Canis familiaris; assay: Inhibition of ex vivo platelet aggregation by the compound in dogs after 1 hr of administration of iv bolus dose of 0.025 mg/kg; assay type: functional; conditions: Canis lupus familiaris; summary of the method: as §2
[22] = tested on: Canis familiaris; assay: Inhibition ex vivo platelet aggregation by the compound in dogs after 6 hr of administration of oral dose of 0.3 mg/kg; conditions: Canis lupus familiaris
[23] = target: Integrin alpha-IIb/beta-3 (Canis familiaris); assay: Dissociation constant for activated Fibrinogen Receptor; remark: listed apart in the source
[24] = species on record: Canis familiaris; assay: The compounds were tested for their ability to inhibit ADP-stimulated platelet aggregation in dog platelet rich plasma; assay type: functional; conditions: Canis lupus familiaris
[25] = tested on: Canis familiaris; assay: Inhibition ex vivo platelet aggregation by the compound in dogs after 24 hr of administration of oral dose of 0.3 mg/kg; conditions: Canis lupus familiaris
[26] = target: Integrin alpha-IIb/beta-3 (Canis familiaris); assay: Dissociation constant for unactivated Fibrinogen Receptor; remark: listed apart in the source

Compound `Cc1cccc(S(=O)(=O)N(C)[C@@H](CNC(=O)C[C@H]2CC(c3ccc(C(=N)N)cc3)=NO2)C(=O)O)c1` has an IC50 [1] of 95 nM.

In the case of `Cc1ccccc1S(=O)(=O)N[C@@H](CNC(=O)CC1CC(c2ccc(C(=N)N)cc2)=NO1)C(=O)O` (stereo partly specified), the inhibition in vivo at 0.025 mg/kg [2] is reported as 99%, the inhibition in vivo at 0.025 mg/kg [3] is reported as 97% and the IC50 [1] is reported as 41 nM.

Compound `Cc1cccc(S(=O)(=O)N[C@@H](CNC(=O)C[C@H]2CC(c3ccc(C(=N)N)cc3)=NO2)C(=O)O)c1` has an inhibition in vivo at 0.1 mg/kg [4] of 94%, an inhibition in vivo at 0.1 mg/kg [5] of 60% and an inhibition in vivo at 0.025 mg/kg [2] of 24%. It also gave an inhibition in vivo at 0.1 mg/kg [6] of 78% and an IC50 [1] of 25 nM.

`N=C(N)c1ccc(C2=NOC(CC(=O)NC[C@H](NS(=O)(=O)c3cnn(-c4ccccc4)c3)C(=O)O)C2)cc1` (stereo partly specified) was tested, and the IC50 [1] was 72 nM.

`Cc1cccc(S(=O)(=O)N[C@@H](CNC(=O)Cc2cc(-c3ccc(C(=N)N)cc3)no2)C(=O)O)c1` showed an IC50 [1] of 69 nM.

In the case of `N=C(N)c1ccc(C2=NOC(CC(=O)NC[C@H](NS(=O)(=O)c3cccc(Br)c3)C(=O)O)C2)cc1` (stereo partly specified), the IC50 [1] is reported as 60 nM.

Work on `Cc1cccc(S(=O)(=O)N[C@@H](CNC(=O)C[C@@H]2CC(c3ccc(C(=N)N)cc3)=NO2)C(=O)O)c1` yielded an inhibition in vivo at 0.025 mg/kg [2] of 16%.

`Cc1noc(C)c1S(=O)(=O)N[C@H](CNC(=O)C[C@H]1CC(c2ccc(C(=N)N)cc2)=NO1)C(=O)O` showed an IC50 [7] of 25 nM, an IC50 [1] of 23 nM and a Kd [8] of 5.9 nM. The Kd [9] was 24.1 nM.

With `N=C(N)c1ccc(C2=NOC(CC(=O)NC[C@H](NS(=O)(=O)NCCc3ccccc3)C(=O)O)C2)cc1` (stereo partly specified) the IC50 [1] was 70 nM.

In the case of `N=C(N)c1ccc(C2=NO[C@@H](CC(=O)NC[C@H](NS(=O)(=O)c3ccccc3C(F)(F)F)C(=O)O)C2)cc1`, the IC50 [1] is reported as 89 nM.

With `N=C(N)c1ccc(C2=NOC(CC(=O)NC[C@H](NS(=O)(=O)c3cccc4nsnc34)C(=O)O)C2)cc1` (stereo partly specified) the inhibition in vivo at 0.025 mg/kg [2] was 0% and the IC50 [1] was 91 nM.

For `Cc1noc(C)c1S(=O)(=O)N[C@@H](CNC(=O)C[C@H]1CC(c2ccc(C(=N)N)cc2)=NO1)C(=O)O`, the IC50 [7] was 23 nM, the inhibition [10] was < 5% and the inhibition in vivo at 0.1 mg/kg [11] was 54%. The IC50 [12] was > 100000 nM, the inhibition in vivo at 0.1 mg/kg [13] was 75% and the Kd [14] was 0.9 nM. The IC50 [1] was 29 nM, the IC50 [15] was > 10000 nM and the inhibition [16] was < 15%. For the same compound, the Kd [8] was 0.6 nM and the inhibition in vivo at 0.1 mg/kg [17] was 88%.

`CCCCOC(=O)N[C@@H](CNC(=O)C[C@H]1CC(c2ccc(C(=N)N)cc2)=NO1)C(=O)OC` [ROXIFIBAN] gave an inhibition in vivo at 0.025 mg/kg [18] of 38%, an IC50 [19] of 50 nM and an inhibition in vivo at 0.3 mg/kg [20] of 54%. The inhibition in vivo at 0.025 mg/kg [21] was 100%, the inhibition in vivo at 0.3 mg/kg [22] was 76% and the Kd [23] was 2.83 nM. For the same compound, the IC50 [24] was 27 nM, the inhibition in vivo at 0.3 mg/kg [25] was 11% and the Kd [26] was 2.36 nM.

`CC(=O)Nc1cnc(S(=O)(=O)N[C@@H](CNC(=O)CC2CC(c3ccc(C(=N)N)cc3)=NO2)C(=O)O)s1` (stereo partly specified) gave an inhibition in vivo at 0.025 mg/kg [2] of 68% and an IC50 [1] of 53 nM.

For `N=C(N)c1ccc(C2=NOC(CC(=O)NC[C@H](NS(=O)(=O)Cc3ccccc3)C(=O)O)C2)cc1` (stereo partly specified), the inhibition in vivo at 0.025 mg/kg [2] was 26% and the IC50 [1] was 39 nM.

`Cc1ccc(S(=O)(=O)N[C@@H](CNC(=O)CC2CC(c3ccc(C(=N)N)cc3)=NO2)C(=O)O)cc1` (stereo partly specified) showed an IC50 [1] of 37 nM.

In the case of `CCCCS(=O)(=O)N[C@@H](CNC(=O)CC1CC(c2ccc(C(=N)N)cc2)=NO1)C(=O)O` (stereo partly specified), the IC50 [1] is reported as 42 nM.

For `N=C(N)c1ccc(C2=NOC(CC(=O)NC[C@H](NS(=O)(=O)c3cccc4cccnc34)C(=O)O)C2)cc1` (stereo partly specified), the inhibition in vivo at 0.025 mg/kg [2] was 67% and the IC50 [1] was 81 nM.

`CC(C)NS(=O)(=O)N[C@@H](CNC(=O)CC1CC(c2ccc(C(=N)N)cc2)=NO1)C(=O)O` (stereo partly specified) showed an IC50 [1] of 51 nM.

For `N=C(N)c1ccc(C2=NOC(CC(=O)NC[C@H](NS(=O)(=O)c3cccc4ccccc34)C(=O)O)C2)cc1` (stereo partly specified), the IC50 [1] was 55 nM.

Work on `Cc1ccccc1S(=O)(=O)N[C@@H](CNC(=O)C[C@@H]1CC(c2ccc(C(=N)N)cc2)=NO1)C(=O)O` yielded an IC50 [1] of 110 nM.

With `Cc1noc(C)c1S(=O)(=O)N[C@@H](CNC(=O)C[C@@H]1CC(c2ccc(C(=N)N)cc2)=NO1)C(=O)O` the IC50 [7] was 21 nM, the Kd [14] was 3.7 nM and the IC50 [1] was 29 nM. For the same compound, the Kd [8] was 2.7 nM.
